Measured values: ChEMBL document CHEMBL3124806, “Imidazopyridine-fused [1,3]-diazepinones: synthesis and antiproliferative activity” (Eur J Med Chem, 2014)

Columns and labels:
Assay type in all cases: functional
[1] = system: PC-3; assay: Cytotoxicity against human PC3 cells assessed as cell growth at 10 uM after 48 hrs by SRB assay relative to untreated control; settings: PC-3, 48 h, read-out: Activity
Method in brief: (§1)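 NCI-60 one-dose screen: each agent added at 10 µM, cultures incubated 48 h. Endpoint by sulforhodamine B protein-binding dye read spectrophotometrically; growth expressed as percent of untreated control cells.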

[2] = system: HCC 2998; assay: Cytotoxicity against human HCC2998 cells assessed as cell growth at 10 uM after 48 hrs by SRB assay relative to untreated control; settings: HCC 2998, 48 h, read-out: Activity
Method in brief: (§2)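 NCI-60 panel screen at a single concentration of 10 μM with 48 h incubation. Cell density measured by sulforhodamine B protein-binding dye and read spectrophotometrically. Growth expressed as percent of untreated control cells.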

[3] = system: MDA-MB-231; assay: Cytotoxicity against human MDA-MB-231 cells assessed as cell growth at 10 uM after 48 hrs by SRB assay relative to untreated control; settings: MDA-MB-231, 48 h, read-out: Activity; method in brief: as §1
[4] = system: A549; assay: Cytotoxicity against human A549 cells assessed as cell growth at 10 uM after 48 hrs by SRB assay relative to untreated control; settings: A549, 48 h, read-out: Activity; method in brief: as §2
[5] = system: DU-145; assay: Cytotoxicity against human DU145 cells assessed as cell growth at 10 uM after 48 hrs by SRB assay relative to untreated control; settings: DU-145, 48 h, read-out: Activity; method in brief: as §2
[6] = system: T47D; assay: Cytotoxicity against human T47D cells assessed as cell growth at 10 uM after 48 hrs by SRB assay relative to untreated control; settings: read-out: Activity
Method in brief: (§3)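 NCI-60 single-dose screen. Compounds were added to the cultures at 10 μM and incubated for 48 h. The end point was sulforhodamine B protein staining read spectrophotometrically. Growth is reported as percent of untreated control cells.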

[7] = system: HOP-92; assay: Cytotoxicity against human HOP92 cells assessed as cell growth at 10 uM after 48 hrs by SRB assay relative to untreated control; settings: HOP-92, 48 h, read-out: Activity; method in brief: as §2
[8] = system: SK-MEL-5; assay: Cytotoxicity against human SK-MEL-5 cells assessed as cell growth at 10 uM after 48 hrs by SRB assay relative to untreated control; settings: SK-MEL-5, 48 h, read-out: Activity; method in brief: as §3
[9] = system: ACHN; assay: Cytotoxicity against human ACHN cells assessed as cell growth at 10 uM after 48 hrs by SRB assay relative to untreated control; settings: read-out: Activity; method in brief: as §2
[10] = system: SN12C; assay: Cytotoxicity against human SN12C cells assessed as cell growth at 10 uM after 48 hrs by SRB assay relative to untreated control; settings: read-out: Activity; method in brief: as §3
[11] = system: SW-620; assay: Cytotoxicity against human SW620 cells assessed as cell growth at 10 uM after 48 hrs by SRB assay relative to untreated control; settings: SW-620, 48 h, read-out: Activity; method in brief: as §3
[12] = system: U-251; assay: Cytotoxicity against human U251 cells assessed as cell growth at 10 uM after 48 hrs by SRB assay relative to untreated control; settings: U-251, 48 h, read-out: Activity; method in brief: as §3
[13] = system: KM12; assay: Cytotoxicity against human KM12 cells assessed as cell growth at 10 uM after 48 hrs by SRB assay relative to untreated control; settings: KM12, 48 h, read-out: Activity; method in brief: as §2
[14] = system: SF-268; assay: Cytotoxicity against human SF268 cells assessed as cell growth at 10 uM after 48 hrs by SRB assay relative to untreated control; settings: SF-268, 48 h, read-out: Activity; method in brief: as §1
[15] = Cytotoxicity against human UACC257 cells assessed as cell growth at 10 uM after 48 hrs by SRB assay relative to untreated control; settings: UACC-257, 48 h, read-out: Activity; method in brief: as §3
[16] = system: HCT-116; assay: Cytotoxicity against human HCT116 cells assessed as cell growth at 10 uM after 48 hrs by SRB assay relative to untreated control; settings: HCT-116, 48 h, read-out: Activity; method in brief: as §2
[17] = system: IGROV-1; assay: Cytotoxicity against human IGROV1 cells assessed as cell growth at 10 uM after 48 hrs by SRB assay relative to untreated control; settings: IGROV-1, 48 h, read-out: Activity; method in brief: as §2
[18] = system: HOP-62; assay: Cytotoxicity against human HOP62 cells assessed as cell growth at 10 uM after 48 hrs by SRB assay relative to untreated control; settings: HOP-62, 48 h, read-out: Activity; method in brief: as §2
[19] = Cytotoxicity against human NCI-ADR-RES cells assessed as cell growth at 10 uM after 48 hrs by SRB assay relative to untreated control; settings: read-out: Activity; method in brief: as §1
[20] = system: NCI-H522; assay: Cytotoxicity against human NCI-H522 cells assessed as cell growth at 10 uM after 48 hrs by SRB assay relative to untreated control; settings: NCI-H522, 48 h, read-out: Activity; method in brief: as §1
[21] = system: HCT-15; assay: Cytotoxicity against human HCT15 cells assessed as cell growth at 10 uM after 48 hrs by SRB assay relative to untreated control; settings: HCT-15, 48 h, read-out: Activity; method in brief: as §2
[22] = system: SK-OV-3; assay: Cytotoxicity against human SKOV3 cells assessed as cell growth at 10 uM after 48 hrs by SRB assay relative to untreated control; settings: SK-OV-3, 48 h, read-out: Activity; method in brief: as §3
[23] = system: NCI-H23; assay: Cytotoxicity against human NCI-H23 cells assessed as cell growth at 10 uM after 48 hrs by SRB assay relative to untreated control; settings: NCI-H23, 48 h, read-out: Activity; method in brief: as §1
[24] = system: HT-29; assay: Cytotoxicity against human HT-29 cells assessed as cell growth at 10 uM after 48 hrs by SRB assay relative to untreated control; settings: HT-29, 48 h, read-out: Activity; method in brief: as §2
[25] = system: CCRF-CEM; assay: Cytotoxicity against human CCRF-CEM cells assessed as cell growth at 10 uM after 48 hrs by SRB assay relative to untreated control; settings: read-out: Activity; method in brief: as §2
[26] = system: 786-0; assay: Cytotoxicity against human […] cells assessed as cell growth at 10 uM after 48 hrs by SRB assay relative to untreated control; settings: 786-0, 48 h, read-out: Activity; method in brief: as §2
[27] = system: M14; assay: Cytotoxicity against human M14 cells assessed as cell growth at 10 uM after 48 hrs by SRB assay relative to untreated control; settings: M14, 48 h, read-out: Activity; method in brief: as §2
[28] = system: Malme-3M; assay: Cytotoxicity against human MALME-3M cells assessed as cell growth at 10 uM after 48 hrs by SRB assay relative to untreated control; settings: read-out: Activity; method in brief: as §2
[29] = system: SF-295; assay: Cytotoxicity against human SF295 cells assessed as cell growth at 10 uM after 48 hrs by SRB assay relative to untreated control; settings: SF-295, 48 h, read-out: Activity; method in brief: as §1
[30] = system: NCI-H226; assay: Cytotoxicity against human NCI-H226 cells assessed as cell growth at 10 uM after 48 hrs by SRB assay relative to untreated control; settings: NCI-H226, 48 h, read-out: Activity; method in brief: as §1
[31] = system: SK-MEL-2; assay: Cytotoxicity against human SK-MEL-2 cells assessed as cell growth at 10 uM after 48 hrs by SRB assay relative to untreated control; settings: SK-MEL-2, 48 h, read-out: Activity; method in brief: as §1
[32] = Cytotoxicity against human OVCAR4 cells assessed as cell growth at 10 uM after 48 hrs by SRB assay relative to untreated control; settings: OVCAR-4, 48 h, read-out: Activity; method in brief: as §1

Row | Structure (SMILES) | growth at 10 µM [1] [%] | growth at 10 µM [2] [%] | growth at 10 µM [3] [%] | growth at 10 µM [4] [%] | growth at 10 µM [5] [%] | growth at 10 µM [6] [%] | growth at 10 µM [7] [%] | growth at 10 µM [8] [%] | growth at 10 µM [9] [%] | growth at 10 µM [10] [%] | growth at 10 µM [11] [%] | growth at 10 µM [12] [%] | growth at 10 µM [13] [%] | growth at 10 µM [14] [%] | growth at 10 µM [15] [%] | growth at 10 µM [16] [%] | growth at 10 µM [17] [%] | growth at 10 µM [18] [%] | growth at 10 µM [19] [%] | growth at 10 µM [20] [%] | also measured
1 | C[C@H]1NC(c2ccc(Br)cc2)=Nc2nc3ccccn3c2C1=O | 83.8 | 112 | 74 | 99.6 | 108 | 85 | 66.6 | 94.2 | 94 | 94.6 | 97 | 101 | 102 | 99.8 | 101 | 90.2 | 81.1 | 69.8 | 95.7 | 79.2 | growth at 10 µM [21]: 97.1%; growth at 10 µM [22]: 97.8%; growth at 10 µM [23]: 90.7%; growth at 10 µM [24]: 104%; growth at 10 µM [25]: 96.9%; growth at 10 µM [26]: 89.1%; growth at 10 µM [27]: 99.2%; growth at 10 µM [28]: 101%; growth at 10 µM [29]: 96.9%; growth at 10 µM [30]: 85.7%; growth at 10 µM [31]: 81.8%; growth at 10 µM [32]: 111%
2 | C[C@@H]1NC(c2ccc(Br)cc2)=Nc2nc3ccccn3c2C1=O | 63.2 | 69 | 52.7 | 54.7 | 87.7 | 67.2 | 59.5 | 31.9 | 69.2 | 91.8 | 38 | 54 | 29.6 | 83.4 | 70 | 29.2 | 43.1 | 55.8 | 39.4 | 34.8 | growth at 10 µM [21]: 30.8%; growth at 10 µM [22]: 72%; growth at 10 µM [23]: 53.7%; growth at 10 µM [24]: 17.5%; growth at 10 µM [25]: 79.4%; growth at 10 µM [26]: 83.1%; growth at 10 µM [27]: 31.8%; growth at 10 µM [28]: 51.8%; growth at 10 µM [29]: 40.9%; growth at 10 µM [30]: 68.3%; growth at 10 µM [31]: 47.4%; growth at 10 µM [32]: 77.5%
3 | COc1ccc(C2=Nc3nc4ccccn4c3C(=O)[C@H](C)N2)cc1 | 87.3 | 97.8 | 84.9 | 106 | 113 | 97 | 72.5 | 100 | 83.8 | 97.7 | 106 | 98.5 | 102 | 104 | 96.1 | 95.9 | 89.3 | 80.4 | 96.5 | 87.4 | growth at 10 µM [21]: 85.2%; growth at 10 µM [22]: 94.7%; growth at 10 µM [23]: 93.5%; growth at 10 µM [24]: 98.5%; growth at 10 µM [25]: 91.7%; growth at 10 µM [26]: 98.5%; growth at 10 µM [27]: 95.4%; growth at 10 µM [28]: 94.3%; growth at 10 µM [29]: 98.2%; growth at 10 µM [30]: 86.9%; growth at 10 µM [31]: 83.4%; growth at 10 µM [32]: 98.4%
